From PubChem BioAssay AID623956 (The Scripps Research Institute Molecular Screening Center, 2012)
The source made the active and inactive calls.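 How the source made its calls: active means at least 4-fold drop in recombinant frequency versus the solvent-only control; inactive means the rest.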

tested on: E. coli recBCD-deleted + H. pylori AddAB/RecA, Hfr recombinant frequency; test: recombination inhibition in AddAB/RecA E. coli, late-stage follow-up, counter-screen for AddAB inhibitor project, colony formation, p(addAB), p(recA), 20 µM (AID 623956); conditions: at 20 µM; active compounds read high
How it was run: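 Assay system: recBCD-deleted E. coli recipient carrying H. pylori addAB and recA plasmids | Dosing: Single 20 µM compound dose, DMSO vehicle | Incubation: 1 h recipient growth with compound, 30 min mating, 1.5 h total | Signal: Colony counts on selective and non-selective plates | Read-out basis: Viability-corrected recombinant frequency drop relative to DMSO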

Row | SMILES | fold reduction
1 | O=C(NCc1cccnc1)c1ccc([N+](=O)[O-])o1 | 0.8 (inactive)
2 | CCn1cc(C(=O)O)c(=O)c2cnc(N3CCN(C(=S)Nc4ccccc4C(F)(F)F)CC3)nc21 | 5
3 | NC(=O)c1ccsc1NC(=O)COC(=O)c1ccc([N+](=O)[O-])o1 | 1.1 (inactive)
4 | O=C(Nc1cccc(NC(=O)c2ccccc2Cl)c1)c1ccc([N+](=O)[O-])o1 | 0.8 (inactive)
5 | Cc1ccc2nc(/C(C#N)=C\c3ccc([N+](=O)[O-])o3)[nH]c2c1 | 1 (inactive)
6 | C=CCn1c(Sc2ncc([N+](=O)[O-])s2)n[nH]c1=O | 1.1 (inactive)
7 | O=C(Nc1ccc(N2CCOCC2)cc1)c1ccc([N+](=O)[O-])o1 | 0.8 (inactive)
8 | Cc1cccnc1NC(=O)c1ccc([N+](=O)[O-])o1 | 0.8 (inactive)
9 | O=C(OCC(=O)c1cccs1)c1ccc([N+](=O)[O-])o1 | 0.9 (inactive)
10 | O=C(Nc1ncccn1)c1ccc([N+](=O)[O-])o1 | 0.9 (inactive)
11 | CC(=O)Nc1ccc2nc(NC(=O)c3ccc([N+](=O)[O-])o3)sc2c1 | 1.1 (inactive)
